Converted amounts (≈) assume the structure as drawn. Values belong to the compound of their own block, whether it stands above or below them.
Columns and labels:
Format in all cases: functional
Staphylococcus aureus [1] = assay: In vitro antibacterial activity against Staphylococcus aureus; value ranges from 3-6 uM
Staphylococcus aureus [2] = assay: In vitro antibacterial activity against Staphylococcus aureus; value ranges from 12-25 uM
Staphylococcus aureus [3] = assay: In vitro antibacterial activity against Staphylococcus aureus; value ranges from 6-12 uM
Staphylococcus aureus [4] = assay: In vitro antibacterial activity against Staphylococcus aureus; value ranges from 50-100 uM
Staphylococcus aureus [5] = assay: In vitro antibacterial activity against Staphylococcus aureus
Pseudomonas aeruginosa = assay: Minimum inhibitory concentration against Pseudomonas aeruginosa ATCC 25416
Staphylococcus aureus [6] = assay: Minimum inhibitory concentration against Staphylococcus aureus ATCC 13709; value ranges from 3-6 uM
Huh-7 [7] = assay: Cytotoxic concentration against Huh7 cells at 48 hours in MTT assay; value ranges from 12.5-25 uM; conditions: Homo sapiens, Huh-7, 48 h
Staphylococcus aureus [8] = assay: Minimum inhibitory concentration against Staphylococcus aureus ATCC 13709 (+4% BSA); value ranges from 12-25 uM
Outline: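 Same microdilution MIC against S. aureus ATCC 13709, but with 4% bovine serum albumin in the wells. Compound in 0.5% DMSO in water, inoculum about 10³–10⁴ CFU/well, duplicates. Growth was read as A595 after 20–24 h at 37°C against a compound-free control. MIC is reported as the range between full inhibition and viable growth.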

Streptococcus pyogenes [9] = assay: Minimum inhibitory concentration against Streptococcus pyogenes ATCC 49399; value ranges from 3-6 uM
Proteus vulgaris = assay: Minimum inhibitory concentration against Proteus vulgaris ATCC 8427; value ranges from 12-25 uM
Escherichia coli [10] = assay: Minimum inhibitory concentration against Escherichia coli ATCC 25922; value ranges from 6-12 uM
Klebsiella pneumoniae [11] = assay: Minimum inhibitory concentration against Klebsiella pneumoniae ATCC 13383; value ranges from 6-12 uM
Enterococcus faecalis [12] = assay: Minimum inhibitory concentration against Enterococcus faecalis ATCC 29212; value ranges from 3-6 uM
Enterococcus faecium = assay: Minimum inhibitory concentration against Enterococcus faecium ATCC 6569
Mus musculus [13] = assay: In vivo antibacterial activity (Staphylococcus aureus) in a lethal murine model at a dose of 4.6 mg/kg; activity expressed as no. of mice alive/total tested; 0/10
Enterococcus faecalis [14] = assay: Minimum inhibitory concentration against Enterococcus faecalis ATCC 29212
Mus musculus [15] = assay: In vivo antibacterial activity (Staphylococcus aureus) in a lethal murine model at a dose of 37.6 mg/kg; activity expressed as no. of mice alive/total tested; 3/10
Mus musculus [16] = assay: In vivo antibacterial activity (Staphylococcus aureus) in a lethal murine model at a dose of 18.8 mg/kg; activity expressed as no. of mice alive/total tested; 4/10
Mus musculus [17] = assay: In vivo antibacterial activity (Staphylococcus aureus) in a lethal murine model at a dose of 9.4 mg/kg; activity expressed as no. of mice alive/total tested; 2/10
Mus musculus [18] = assay: In vivo antibacterial activity (Staphylococcus aureus) in a lethal murine model at a dose of 75 mg/kg; activity expressed as no. of mice alive/total tested; 3/10
Huh-7 [19] = assay: Cytotoxic concentration against Huh7 cells at 48 hours in MTT assay; value ranges from 25-50 uM; conditions: Homo sapiens, Huh-7, 48 h
Staphylococcus aureus [20] = assay: In vitro antibacterial activity against Staphylococcus aureus; value ranges from 25-50 uM
Streptococcus pyogenes [21] = assay: Minimum inhibitory concentration against Streptococcus pyogenes ATCC 49399; value ranges from 1.5-3 uM
Escherichia coli [22] = assay: Minimum inhibitory concentration against Escherichia coli ATCC 25922
Klebsiella pneumoniae [23] = assay: Minimum inhibitory concentration against Klebsiella pneumoniae ATCC 13383
Staphylococcus aureus [24] = assay: Minimum inhibitory concentration against Staphylococcus aureus ATCC 13709 (+4% BSA); value ranges from 3-6 uM

- MIC (Staphylococcus aureus [1]): 6 µM (≈ 3.32 µg/mL)
Structure (SMILES): O=C(NCCCNCCCOc1ccc(Br)cc1Br)Nc1ccc(C(F)(F)F)cc1

- MIC (Staphylococcus aureus [2]): 25 µM (≈ 11.8 µg/mL)
Structure (SMILES): Cc1ccc(N/C(S)=N/CCCNCc2cc(Br)cc(Br)c2)cc1

- MIC (Staphylococcus aureus [1]): 6 µM (≈ 2.61 µg/mL)
Structure (SMILES): O=C(NCCCNCc1ccc(OC(F)(F)F)cc1)Nc1ccc(C(F)(F)F)cc1

- MIC (Staphylococcus aureus [3]): 12 µM (≈ 6.11 µg/mL)
Structure (SMILES): O=C(NCCCNCc1cc(Br)cc(Br)c1)Nc1cccc(C(F)(F)F)c1

- MIC (Staphylococcus aureus [3]): 12 µM (≈ 6.3 µg/mL)
Structure (SMILES): O=C(NCCCNCc1cc(Br)cc(Br)c1)Nc1ccc(OC(F)(F)F)cc1

- MIC (Staphylococcus aureus [2]): 25 µM (≈ 10.9 µg/mL)
Structure (SMILES): O=C(NCCCNCc1ccccc1OC(F)(F)F)Nc1ccc(C(F)(F)F)cc1

- MIC (Staphylococcus aureus [4]): 100 µM (≈ 38.7 µg/mL)
Structure (SMILES): O=C(NCCCNCc1cc(F)cc(F)c1)Nc1ccc(C(F)(F)F)cc1

- MIC (Staphylococcus aureus [5]): > 100 µM
Structure (SMILES): O=C(NCCCNCc1cc(Br)cc(Br)c1O)Nc1ccc(C(F)(F)F)cc1

- MIC (Pseudomonas aeruginosa): > 100 µM
- MIC (Staphylococcus aureus [1]): 6 µM (≈ 2.66 µg/mL)
- MIC (Staphylococcus aureus [6]): 6 µM (≈ 2.66 µg/mL)
- MIC (Staphylococcus aureus [8]): 25 µM (≈ 11.1 µg/mL)
- MIC (Streptococcus pyogenes [9]): 6 µM (≈ 2.66 µg/mL)
- MIC (Proteus vulgaris): 25 µM (≈ 11.1 µg/mL)
- MIC (Escherichia coli [10]): 12 µM (≈ 5.32 µg/mL)
- MIC (Klebsiella pneumoniae [11]): 12 µM (≈ 5.32 µg/mL)
- MIC (Enterococcus faecalis [12]): 6 µM (≈ 2.66 µg/mL)
- MIC (Enterococcus faecium): > 100 µM
Structure (SMILES): O=C(NCCCNCc1ccc(Oc2ccccc2)cc1)Nc1ccc(C(F)(F)F)cc1
- CC50 (Huh-7 [7]): 25 µM

- MIC (Staphylococcus aureus [2]): 25 µM (≈ 11.9 µg/mL)
Structure (SMILES): Fc1ccc(N/C(S)=N/CCCNCc2cc(Br)cc(Br)c2)cc1

- MIC (Staphylococcus aureus [4]): 100 µM (≈ 35.1 µg/mL)
Structure (SMILES): O=C(NCCCNCc1ccccc1)Nc1ccc(C(F)(F)F)cc1

- MIC (Staphylococcus aureus [3]): 12 µM (≈ 5.71 µg/mL)
Structure (SMILES): O=C(NCCCNCc1cc(Br)cc(Br)c1)Nc1ccc(Cl)cc1

Structure (SMILES): O=C(NCCCNCc1ccc(-c2ccccc2)cc1)Nc1ccc(C(F)(F)F)cc1
- MIC (Pseudomonas aeruginosa): > 100 µM
- MIC (Staphylococcus aureus [1]): 6 µM (≈ 2.56 µg/mL)
- No. of animals alive (Mus musculus [13]): 0
- MIC (Staphylococcus aureus [6]): 6 µM (≈ 2.56 µg/mL)
- MIC (Enterococcus faecalis [14]): > 100 µM
- No. of animals alive (Mus musculus [15]): 3
- No. of animals alive (Mus musculus [16]): 4
- MIC (Staphylococcus aureus [8]): 25 µM (≈ 10.7 µg/mL)
- MIC (Streptococcus pyogenes [9]): 6 µM (≈ 2.56 µg/mL)
- No. of animals alive (Mus musculus [17]): 2
- MIC (Proteus vulgaris): 25 µM (≈ 10.7 µg/mL)
- MIC (Escherichia coli [10]): 12 µM (≈ 5.13 µg/mL)
- No. of animals alive (Mus musculus [18]): 3
- MIC (Klebsiella pneumoniae [11]): 12 µM (≈ 5.13 µg/mL)
- CC50 (Huh-7 [19]): 50 µM
- MIC (Enterococcus faecium): > 100 µM

- MIC (Staphylococcus aureus [3]): 12 µM (≈ 5.04 µg/mL)
Structure (SMILES): O=C(NCCCNCc1cc(Cl)cc(Cl)c1)Nc1ccc(C(F)(F)F)cc1

- MIC (Staphylococcus aureus [3]): 12 µM (≈ 6.43 µg/mL)
Structure (SMILES): S=C(NCCCNCc1cc(Br)cc(Br)c1)Nc1cccc(Br)c1

- MIC (Staphylococcus aureus [1]): 6 µM (≈ 2.52 µg/mL)
Structure (SMILES): O=C(NCCCNCc1ccc(Cl)c(Cl)c1)Nc1ccc(C(F)(F)F)cc1

- MIC (Staphylococcus aureus [20]): 50 µM (≈ 24.1 µg/mL)
Structure (SMILES): N#Cc1ccc(NC(=S)NCCCNCc2cc(Br)cc(Br)c2)cc1

- MIC (Staphylococcus aureus [4]): 100 µM (≈ 41.1 µg/mL)
Structure (SMILES): COc1cc(CNCCCNC(=O)Nc2ccc(C(F)(F)F)cc2)cc(OC)c1

- MIC (Staphylococcus aureus [5]): > 100 µM
Structure (SMILES): CC(=O)Nc1ccc(CNCCCNC(=O)Nc2ccc(C(F)(F)F)cc2)cc1

- MIC (Staphylococcus aureus [1]): 6 µM (≈ 3.16 µg/mL)
Structure (SMILES): S=C(NCCCNCc1cc(Br)cc(Br)c1)Nc1ccc(Cl)c(Cl)c1

- MIC (Staphylococcus aureus [2]): 25 µM (≈ 12.6 µg/mL)
Structure (SMILES): O=[N+]([O-])c1ccc(N/C(S)=N/CCCNCc2cc(Br)cc(Br)c2)cc1

Structure (SMILES): CC(=O)NCC1CN(c2ccc(N3CCOCC3)c(F)c2)C(=O)O1 (single isomer, unassigned) [LINEZOLID]
- MIC (Pseudomonas aeruginosa): > 100 µM
- MIC (Streptococcus pyogenes [21]): 3 µM (≈ 1.01 µg/mL)
- MIC (Staphylococcus aureus [1]): 6 µM (≈ 2.02 µg/mL)
- MIC (Staphylococcus aureus [6]): 6 µM (≈ 2.02 µg/mL)
- MIC (Escherichia coli [22]): > 100 µM
- MIC (Klebsiella pneumoniae [23]): > 100 µM
- MIC (Staphylococcus aureus [24]): 6 µM (≈ 2.02 µg/mL)
- MIC (Proteus vulgaris): 25 µM (≈ 8.43 µg/mL)
- MIC (Enterococcus faecalis [12]): 6 µM (≈ 2.02 µg/mL)
- MIC (Enterococcus faecium): > 100 µM

- MIC (Staphylococcus aureus [3]): 12 µM (≈ 5.9 µg/mL)
Structure (SMILES): S=C(NCCCNCc1cc(Br)cc(Br)c1)Nc1cccc(Cl)c1
